Like-named read-outs stand apart in the source and are kept apart here. No end group written: not given here.
Tests used:
G-actin = test: Interaction of WH2 peptides with G-actin; type: binding
F-actin [1] = test: F-actin co-sedimentation; type: binding; settings: co-sedimentation assays, data not shown
F-actin [2] = test: Pi release assay of steady state actin filament turnover in the presence of Cof1; type: biochemical, rabbit; settings: 8 μM actin, 25°C
Summary of the method: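 Cof1 and full-length Srv2 were premixed with 2 mM MgCl2, 0.5 mM ATP, 50 mM KCl, 0.2 mM MESG and 0.1 units PNP. Rabbit muscle actin monomers were added to start polymerization. Once the reaction reached steady state, Pi release was read for 15 min. After path-length correction, steady-state slopes were obtained by linear fit.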

actin = test: Steady state actin critical concentration; type: biochemical; settings: for steady state critical concentration for actin assembly (Cc): saturating Srv2 or WH2 peptide, actin alone Cc = 0.21
[3] = Fluorescence-monitored urea denaturation; type: physicochemical
Summary of the method: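 Full-length 6xHis-tagged wild type and mutant Srv2 were expressed in E. coli BL21-RP (DE3), purified by IMAC then Superose 6 gel filtration in 20 mM Tris pH 8.0, 50 mM NaCl, 1 mM DTT, and stored at -80°C. Unfolding was followed by fluorescence as a function of urea concentration, with fluorescence normalized.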

[4] = test system: Cof1-bound ADP-actin monomers; test: Nucleotide exchange on Cof1-bound ADP-actin monomers; type: biochemical, rabbit
Summary of the method: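 Rabbit muscle ADP-actin (2 μM) was kept in G-buffer without ATP (10 mM Tris pH 7.5, 0.2 mM CaCl2, 0.2 mM DTT). It was mixed with 20 mM Tris pH 8.0, 50 mM NaCl, alone or containing Cof1 and/or varying full-length Srv2 (yeast profilin from E. coli where used), then added to ε-ATP. The fluorescence rise at 350/410 nm was monitored for at least 600 s.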

[5] = molecular target: Rabbit skeletal muscle actin, monomeric (G-actin) (rabbit) (UniProt P68135); test: inhibition of nucleotide exchange on actin
[6] = molecular target: Rabbit skeletal muscle actin, monomeric (G-actin) (rabbit) (UniProt P68135); test: inhibition of nucleotide exchange on actin; remark: listed apart in the source
NBD-labeled G-actin = settings: ref Mattila et al., 2004; cited from earlier work

Molecule: 306-349: WH2 domain-containing peptide of Srv2, a.a. 306-349 (GIGAVFAELNQGENITKGLKKVDKSQQTHKNPELRQSSTVSSTG; UniProt P17555 306-349, looked up, fragment)
- interaction with G-actin (in words) (G-actin): both WH2 peptides interacted with G-actin
- binding affinity for F-actin (in words) (F-actin [1]): Neither WH2 peptide showed any detectable binding affinity for F-actin

Molecule: Srv2-WT: full-length 6xHis-tagged wild type yeast Srv2/CAP protein purified from E. coli
- effect on actin turnover (Pi release) (in words) (F-actin [2]; 4 μM Cof1, 0-500 nM protein): increased the rate of turnover in a concentration-dependent manner
- rate increase of actin turnover (Pi release), peak (F-actin [2]; 4 μM Cof1, Srv2 0-500 nM, 360 nm (Fig. 8A)): 4 fold
- steady state critical concentration for actin assembly (Cc) (actin; data not shown): 2.4 µM
- increase of critical concentration versus actin alone (actin; versus actin alone, data not shown): 10 fold
- folding / stability by urea denaturation (in words) [3]: folded correctly
- urea concentration of unfolding [3]: ~ 5 M urea
- Srv2 concentration of peak effect on nucleotide exchange rate ([4]; 2 μM ADP-G-actin, 5 μM Cof1, 25°C (Fig. 7A)): 300 to 400 nM

Molecule: Srv2/CAP WH2 peptide (a.a. 295-349), wild type (from UniProt P17555 295-349) (domain or fragment)
- Kd [5]: 1500 nM
- Kd [6]: 1400 nM

Molecule: WH2 peptide: 6xHis-tagged WH2 domain of S. cerevisiae Srv2, a.a. 295-349, purified from E. coli (TPATSSDANKGGIGAVFAELNQGENITKGLKKVDKSQQTHKNPELRQSSTVSSTG; also: 6xHis tag, end not given here)
- interaction with G-actin (in words) (G-actin): both WH2 peptides interacted with G-actin
- binding affinity for F-actin (in words) (F-actin [1]): Neither WH2 peptide showed any detectable binding affinity for F-actin
- effect on steady state critical concentration (in words) (actin; actin + WH2 versus actin alone): did not alter the steady state critical concentration for actin assembly
- steady state critical concentration for actin assembly (Cc) (actin; data not shown): 0.26 µM

B1: profilin: Yeast profilin (Pfy1) purified from E. coli (protein, UniProt P07274 1-126, looked up)
Profilin: MSWQAYTDNLIGTGKVDKAVIYSRAGDAVWATSGGLSLQPNEIGEIVQGFDNPAGLQSNGLHIQGQKFMLLRADDRSIYGRHDAEGVVCVRTKQTVIIAHYPPTVQAGEATKIVEQLADYLIGVQY
- effect on nucleotide exchange on Cof1-bound ADP-actin, protein alone (in words) ([4]; 2 μM ADP-G-actin, 5 μM Cof1, 50 μM ε-ATP, 25°C): no detectable activity
- effect of profilin on Srv2-WT promotion of nucleotide exchange (in words) ([4]; 5 μM yeast profilin with 400 nM full-length Srv2-WT, 5 μM Cof1 (Fig. 7F)): does not enhance Srv2’s effects

B2: fragment of Srv2/CAP containing the WH2 domain (a.a. 253-373): purified fragment of Srv2/CAP from an earlier study (Mattila et al., 2004) (protein, UniProt P17555 253-373, looked up, fragment)
chain: MAQSTKNTGATSSPSPASATAAPAPPPPPPAPPASVFEISNDTPATSSDANKGGIGAVFAELNQGENITKGLKKVDKSQQTHKNPELRQSSTVSSTGSKSGPPPRPKKPSTLKTKRPPRKE
- binding affinity for NBD-labeled G-actin (in words) (NBD-labeled G-actin): no detectable binding affinity for NBD-labeled G-actin

Source: publication PMC2857556 (Cytoskeleton (Hoboken, N.J.), 2010)
